From ChEMBL document CHEMBL1140861, “Short antisense oligonucleotides with novel 2'-4' conformationaly restricted nucleoside analogues show improved potency without increased toxicity in animals” (J Med Chem, 2009)
Calls of active or inactive are those of the source. The calls are words filed in the database; no cut-off is given here.

Columns and labels:
[1] = test system: Mus musculus; assay: Reduction of PTEN mRNA level in BALB/c mouse liver at 100 mg/kg, ip after 72 hrs; type: functional
How it was run: (§1)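 Balb/c mice, 6 weeks old, n = 4 per dose group, single ip doses of 32, 66 or 100 mg/kg; killed 72 h after administration; serum ALT and liver PTEN mRNA quantified after sacrifice; errors as sd.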

[2] = test system: Mus musculus; assay: Hepatotoxicity in BALB/c mouse assessed as increase in liver ALT level at 15 mg/kg, ip administered twice a week for 3 weeks measured after 72 hrs of last dose; type: toxicity, organism-based; set-up: dose 15 mg/kg, route intraperitoneal; conditions: in vivo
How it was run: (§2)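 Male Balb/c mice, 6 weeks old, dosed ip twice weekly for 3 weeks at 0.5, 1.5, 4.7 and 15 mg/kg (two ASOs) or 0.7, 2.3, 7.2 and 23 mg/kg (MOE control); sacrificed 72 h after last dose; ALT, liver PTEN mRNA, liver and spleen weights and body weight gain assessed; ED50 derived; errors as sd.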

[3] = test system: Mus musculus; assay: Toxicity in BALB/c mouse assessed as reduction in body weight at 4.7 mg/kg, ip administered twice a week for 3 weeks measured after 72 hrs of last dose; type: organism-based; set-up: dose 4.7 mg/kg, route intraperitoneal; conditions: in vivo; how it was run: as §2
[4] = test system: Mus musculus; assay: Toxicity in BALB/c mouse assessed as increase in liver weight at 0.5 mg/kg, ip administered twice a week for 3 weeks measured after 72 hrs of last dose; type: organism-based; set-up: dose 0.5 mg/kg, route intraperitoneal; conditions: in vivo; how it was run: as §2
[5] = test system: Mus musculus; assay: Toxicity in BALB/c mouse assessed as reduction in body weight at 0.5 mg/kg, ip administered twice a week for 3 weeks measured after 72 hrs of last dose; type: organism-based; set-up: dose 0.5 mg/kg, route intraperitoneal; conditions: in vivo; how it was run: as §2
[6] = test system: Mus musculus; assay: Toxicity in BALB/c mouse assessed as increase in liver weight at 1.5 mg/kg, ip administered twice a week for 3 weeks measured after 72 hrs of last dose; type: organism-based; set-up: dose 1.5 mg/kg, route intraperitoneal; conditions: in vivo; how it was run: as §2
[7] = test system: bEND; assay: Reduction in mouse PTEN mRNA level expressed in mouse bEND cells; type: functional, cell-based
How it was run: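 bEND mouse brain endothelial cells transfected with ASO using lipofectin; PTEN mRNA reduction measured over a dose range; IC50 taken from dose-response curves.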

[8] = test system: Mus musculus; assay: Hepatotoxicity in BALB/c mouse assessed as increase in liver ALT level at 0.5 mg/kg, ip administered twice a week for 3 weeks measured after 72 hrs of last dose; type: toxicity, organism-based; set-up: dose 0.5 mg/kg, route intraperitoneal; conditions: in vivo; how it was run: as §2
[9] = test system: Mus musculus; assay: Reduction of PTEN mRNA level in BALB/c mouse liver at 32 mg/kg, ip after 72 hrs; type: functional, organism-based; set-up: dose 32 mg/kg; how it was run: as §1
[10] = test system: Mus musculus; assay: Reduction of PTEN level in ip dosed BALB/c mouse liver at 37 mg/kg by Western blot analysis; type: functional, organism-based; set-up: dose 37 mg/kg
[11] = test system: Mus musculus; assay: Toxicity in BALB/c mouse assessed as reduction in body weight at 15 mg/kg, ip administered twice a week for 3 weeks measured after 72 hrs of last dose; type: organism-based; set-up: dose 15 mg/kg, route intraperitoneal; conditions: in vivo; how it was run: as §2
[12] = test system: Mus musculus; assay: Reduction of PTEN mRNA level in ip dosed BALB/c mouse liver administered twice a week for 3 weeks measured after 72 hrs of last dose; type: functional; how it was run: as §2
[13] = test system: Mus musculus; assay: Reduction of PTEN mRNA level in ip dosed BALB/c mouse liver after 72 hrs; type: functional
[14] = test system: Mus musculus; assay: Reduction of PTEN mRNA expression in ip dosed BALB/c mouse administered twice a week for 3 weeks assessed as antisense oligonucleotide level in liver measured after 72 hrs of last dose; type: functional, organism-based
[15] = test system: Mus musculus; assay: Toxicity in BALB/c mouse assessed as increase in spleen weight at 15 mg/kg, ip administered twice a week for 3 weeks measured after 72 hrs of last dose; type: organism-based; set-up: dose 15 mg/kg, route intraperitoneal; conditions: in vivo; how it was run: as §2
[16] = test system: Mus musculus; assay: Hepatotoxicity in BALB/c mouse assessed as increase in liver ALT level at 100 mg/kg, ip after 72 hrs; type: toxicity, organism-based; set-up: dose 100 mg/kg, route intraperitoneal; conditions: in vivo; how it was run: as §1
[17] = test system: Mus musculus; assay: Toxicity in BALB/c mouse assessed as increase in spleen weight at 1.5 mg/kg, ip administered twice a week for 3 weeks measured after 72 hrs of last dose; type: organism-based; set-up: dose 1.5 mg/kg, route intraperitoneal; conditions: in vivo; how it was run: as §2
[18] = test system: Mus musculus; assay: Toxicity in BALB/c mouse assessed as increase in liver weight at 15 mg/kg, ip administered twice a week for 3 weeks measured after 72 hrs of last dose; type: organism-based; set-up: dose 15 mg/kg, route intraperitoneal; conditions: in vivo; how it was run: as §2
[19] = test system: Mus musculus; assay: Hepatotoxicity in BALB/c mouse assessed as increase in liver ALT level at 1.5 mg/kg, ip administered twice a week for 3 weeks measured after 72 hrs of last dose; type: toxicity, organism-based; set-up: dose 1.5 mg/kg, route intraperitoneal; conditions: in vivo; how it was run: as §2
[20] = test system: Mus musculus; assay: Toxicity in BALB/c mouse assessed as increase in spleen weight at 0.5 mg/kg, ip administered twice a week for 3 weeks measured after 72 hrs of last dose; type: organism-based; set-up: dose 0.5 mg/kg, route intraperitoneal; conditions: in vivo; how it was run: as §2
[21] = test system: Mus musculus; assay: Metabolic stability in BALB/c mouse liver assessed as antisense oligonucleotide level at 18 mg/kg; type: ADME, organism-based; set-up: dose 18 mg/kg; conditions: in vivo
[22] = test system: Mus musculus; assay: Hepatotoxicity in BALB/c mouse assessed as increase in liver ALT level at 4.7 mg/kg, ip administered twice a week for 3 weeks measured after 72 hrs of last dose; type: toxicity, organism-based; set-up: dose 4.7 mg/kg, route intraperitoneal; conditions: in vivo; how it was run: as §2
[23] = species on record: Mus musculus; assay: Binding affinity to mouse PTEN mRNA assessed as melting temperature
How it was run: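 Tm of ASO–RNA duplex, i.e. melting temperature of the ASO hybridised to its complementary RNA.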

[24] = test system: Mus musculus; assay: Reduction of PTEN mRNA level in BALB/c mouse liver at 66 mg/kg, ip after 72 hrs; type: functional, organism-based; set-up: dose 66 mg/kg; how it was run: as §1
[25] = test system: Mus musculus; assay: Toxicity in BALB/c mouse assessed as increase in spleen weight at 4.7 mg/kg, ip administered twice a week for 3 weeks measured after 72 hrs of last dose; type: organism-based; set-up: dose 4.7 mg/kg, route intraperitoneal; conditions: in vivo; how it was run: as §2
[26] = test system: Mus musculus; assay: Toxicity in BALB/c mouse assessed as reduction in body weight at 1.5 mg/kg, ip administered twice a week for 3 weeks measured after 72 hrs of last dose; type: organism-based; set-up: dose 1.5 mg/kg, route intraperitoneal; conditions: in vivo; how it was run: as §2
[27] = test system: Mus musculus; assay: Toxicity in BALB/c mouse assessed as increase in liver weight at 4.7 mg/kg, ip administered twice a week for 3 weeks measured after 72 hrs of last dose; type: organism-based; set-up: dose 4.7 mg/kg, route intraperitoneal; conditions: in vivo; how it was run: as §2

Cc1cn([C@@H]2O[C@@]3(COP(O)(=S)O[C@H]4[C@H]5O[C@@H](C)[C@]4(COP(O)(=S)O[C@H]4C[C@H](n6cc(C)c(=O)[nH]c6=O)O[C@@H]4COP(O)(=S)O[C@H]4[C@@H](O)[C@H](n6cnc7c6N=CNC7N)O[C@@H]4COP(O)(=S)O[C@H]4[C@@H](O)[C@H](n6cnc7c(=O)[nH]c(N)nc76)O[C@@H]4COP(O)(=S)O[C@H]4[C@@H](O)[C@H](n6ccc(N)nc6=O)O[C@@H]4COP(O)(=S)O[C@H]4[C@@H](O)[C@H](n6cnc7c(N)ncnc76)O[C@@H]4COP(O)(=S)O[C@H]4[C@@H](O)[C@H](n6ccc(N)nc6=O)O[C@@H]4COP(O)(=S)O[C@H]4[C@@H](O)[C@H](n6cc(C)c(=O)[nH]c6=O)O[C@@H]4COP(O)(=S)O[C@H]4[C@@H](O)[C@H](n6cnc7c(=O)[nH]c(N)nc76)O[C@@H]4COP(O)(=S)O[C@H]4[C@@H](O)[C@H](n6cnc7c(=O)[nH]c(N)nc76)O[C@@H]4COP(O)(=S)O[C@H]4[C@@H](O)[C@H](n6ccc(N)nc6=O)O[C@@H]4COP(O)(=S)O[C@H]4[C@H]6O[C@@H](C)[C@]4(COP(O)(=S)O[C@H]4[C@H]7O[C@@H](C)[C@]4(COP(=O)(O)O)O[C@H]7n4ccc(=O)[nH]c4=O)O[C@H]6n4cc(C)c(N)nc4=O)O[C@H]5n4ccc(=O)[nH]c4=O)[C@H](C)O[C@@H]2[C@@H]3O)c(=O)nc1N (stereo partly drawn)
Activity [1]: Active
Activity ([1]; route intraperitoneal): >90%
Activity [2]: Toxic
Activity [3]: Toxic
Activity [4]: Non-toxic
Activity [5]: Toxic
Activity [6]: Non-toxic
IC50 [7]: 5.8 nM
Activity [8]: Toxic
Activity [9]: Active
Activity [10]: Active
Activity [11]: Toxic
ED50 [12]: 2.4 mg/kg
ED50 [13]: 9 mg/kg
EC50 [14]: 6.3 µg/g
Activity [15]: Non-toxic
Activity [16]: Non-toxic
Activity [17]: Non-toxic
Activity [18]: Non-toxic
Activity [19]: Toxic
Activity [20]: Non-toxic
Stability [21]: 25 µg/g
Activity [22]: Toxic
Tm [23]: 59.1 °C
Activity [24]: Active
Activity [25]: Non-toxic
Activity [26]: Toxic
Activity [27]: Non-toxic
